MC4R barr agon = activates human MC4R beta-arrestin recruitment; U2OS MC4R beta-arrestin complementation, luminescence; percent of melanotan II response, DMSO zero; P32245; 360,000 compounds, 0.98% hits; activation, % at 8.9 µM;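 active means activation above a per-plate cutoff, the mean activation of sample wells on that plate plus 3 SD, cut at about 8% in these data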
Target sequence (P32245 whole entry, looked up): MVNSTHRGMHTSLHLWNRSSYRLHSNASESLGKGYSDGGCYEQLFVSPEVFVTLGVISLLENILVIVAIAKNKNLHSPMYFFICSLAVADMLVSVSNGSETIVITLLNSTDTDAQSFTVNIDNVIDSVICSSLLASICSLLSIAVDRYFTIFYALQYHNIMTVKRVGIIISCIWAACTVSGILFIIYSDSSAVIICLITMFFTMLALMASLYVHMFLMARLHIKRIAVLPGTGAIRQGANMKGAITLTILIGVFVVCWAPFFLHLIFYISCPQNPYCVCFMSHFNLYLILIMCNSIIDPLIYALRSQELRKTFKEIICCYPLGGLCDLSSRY
NTR1 agonist = agonists of human neurotensin receptor NTR1. P30989. NTR1-U2OS beta-arrestin-GFP spot imaging, agonist mode. activation, % at 20 µM. 330,000 compounds, 0.17% hits;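 active means activation at or above 40% of the spot to cytoplasm intensity ratio, with at least 20 cells analyzed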
Target sequence (P30989 whole entry, looked up): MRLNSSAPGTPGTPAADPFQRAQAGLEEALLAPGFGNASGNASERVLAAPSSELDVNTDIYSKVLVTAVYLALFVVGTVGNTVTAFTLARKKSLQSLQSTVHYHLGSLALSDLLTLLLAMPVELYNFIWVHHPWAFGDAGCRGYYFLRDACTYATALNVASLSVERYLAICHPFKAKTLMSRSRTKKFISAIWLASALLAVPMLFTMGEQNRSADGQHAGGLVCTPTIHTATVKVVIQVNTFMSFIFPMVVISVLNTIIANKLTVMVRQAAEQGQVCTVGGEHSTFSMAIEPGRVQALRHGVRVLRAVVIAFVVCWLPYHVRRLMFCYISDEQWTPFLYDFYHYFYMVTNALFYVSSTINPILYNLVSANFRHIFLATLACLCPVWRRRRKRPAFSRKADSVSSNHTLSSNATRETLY
HTR2A ag = activates the mouse 5-HT2A serotonin receptor; CHO-K1 mHTR2A beta-arrestin complementation, luminescence; percent of 30 µM serotonin response; activation, % at 7.6 µM; 360,000 compounds, 0.66% hits;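 active means activation above a run cutoff, the mean activation of all tested compounds plus 3 SD, cut at about 14% in these data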
Lipid droplet = hepatic lipid droplet formation modulation; AML12 mouse hepatocytes, oleate lipid droplets, BODIPY imaging; 240,000 compounds, 0.4% hits; AID 1656; inhibition, % at 6.5 µM;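 active means lipid droplet intensity inhibited by at least 50%, with more than 500 cells counted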
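Assay system: AML12 hepatocytes (mouse); Probe or stimulus: oleic acid at 100 µM to induce lipid droplet formation; Dosing: compound at 6.5 µM only; Schedule: compound with oleate, overnight; Detection: fluorescence imaging, 20x objective, two fields per well; Measure: % inhibition of lipid droplet signal.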
MC4R antag cAMP = blocks human MC4R cAMP signaling; inhibition, % at 6.5 µM; P32245; 360,000 compounds, 0.48% hits; MC4R-expressing cells, MTII-stimulated cAMP, LANCE TR-FRET; AID 540295;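 active means inhibition above its plate's cutoff, the mean of tested wells on that plate plus 3 SD, cut at about 29% in these data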
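Material: U2OS-MC4R stable cell line | Reagent: Melanotan II challenge after compound preincubation | Doses: One concentration, 6.5 µM nominal | Incubation: 30-min compound preincubation, 1-h Melanotan II challenge, 1-h detection, room temperature | Signal: TR-FRET cAMP assay | Replicates: One well per compound, no replicates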
PREPL inhibitor = human PREPL enzyme inhibition; recombinant PREPL, fluorescence polarization activity-based probe; inhibition, % at 5.96 µM; 320,000 compounds, 0.68% hits; AID 2751; in the data active means inhibition above about 43%
U2OS cAMP counter = counter-screen for MC4R antagonists: nonselective cAMP signaling inhibitors; parental U2OS, forskolin cAMP, LANCE TR-FRET; inhibition, % at 6.5 µM; AID 602193; 1,600 compounds, 26% hits; shares compounds with MC4R antag cAMP;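 active means mean inhibition over triplicates above the low-control well mean plus 3 SD, set per campaign, cut at about 13% in these data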;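 further: signal is single emission at 671 nm which falls as cellular cAMP rises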
MC4R cAMP antag = human MC4R cAMP antagonism confirmation; AID 602195; shares compounds with MC4R antag cAMP; 1,600 compounds, 27% hits; MC4R-expressing cells, MTII-stimulated cAMP, TR-FRET; inhibition, % at 6.5 µM; in the data active means inhibition above about 29%
Each line names hits and unclear results; the compound was inactive in the other large screens (follow-up assays come after a bar, where shown). An excerpt weighted towards active compounds, which were near 2.7% of everything screened.

Cc1ccccc1C(=O)N1CCc2c([nH]c3ccccc23)C1C(F)(F)F (configuration not stated)	MC4R antag cAMP 36.1 | U2OS cAMP counter inactive | MC4R cAMP antag inactive
CCOC(=O)/C=C/C(=O)Nc1ccc(Oc2ccccc2)cc1	MC4R antag cAMP 46 | U2OS cAMP counter 28 | MC4R cAMP antag 53
COc1cc(-c2nc3ccc4ccccc4c3c3c2CCC3)cc(OC)c1O	none
COc1cc(CN2CCC(Cc3ccccc3)CC2)cc([N+](=O)[O-])c1O	none
Cc1ccc(S(=O)(=O)NCC(=O)OC(C)C(=O)Nc2ncc(Cl)cc2Cl)cc1 (configuration not stated)	MC4R antag cAMP 31 (no result: Lipid droplet) | U2OS cAMP counter 14 | MC4R cAMP antag inactive
CSc1ncnc2c1ncn2CCCNCCc1ccccn1	none (no result: NTR1 agonist, Lipid droplet, PREPL inhibitor)
CC1CCN(S(=O)(=O)c2cc(C(=O)N3CCN(c4ncccn4)CC3)ccc2Br)CC1	none
Cc1cc(NC(=O)COC(=O)CNS(=O)(=O)c2ccc(C)c(C)c2)no1	MC4R antag cAMP 47.2 | U2OS cAMP counter 14.3 | MC4R cAMP antag 29.8
Cc1ccc(C(CC(=O)O)NC(=O)CN2C(=O)c3ccccc3C2=O)cc1 (configuration not stated)	none (no result: Lipid droplet)
CCN(CC)C(=O)c1ccc(CS(=O)(=O)Cc2ccccc2)cc1	none (no result: PREPL inhibitor)
CCOC(=O)c1cnc2ccc(OCC)cc2c1NCc1ccccc1	MC4R antag cAMP 34.8 | U2OS cAMP counter inactive | MC4R cAMP antag inactive
O=C1Nc2ccc(Br)cc2C12NNc1ccccc1O2 (configuration not stated)	none
N#CC1(NC(=O)Cn2cc(C(F)(F)F)cc(Cl)c2=O)CCCCC1	none
CC1CCCC(NC(=O)COC(=O)COc2ccc(C#N)cc2)C1C (configuration not stated)	MC4R antag cAMP 36 (no result: Lipid droplet) | U2OS cAMP counter inactive | MC4R cAMP antag inactive
CCCc1nnc(NC(=O)CC(C)c2ccccc2)s1 (configuration not stated)	MC4R antag cAMP 30 | U2OS cAMP counter inactive | MC4R cAMP antag inactive
O=C(CSc1nnc(SCc2ccccc2Cl)s1)N/N=C/c1ccc(C(=O)O)cc1	none (no result: Lipid droplet)
O=C(C1CCCCCC1)N1CC[C@@H](N2CCC(O)CC2)[C@H](O)C1	none
CC(C)CNC(=O)COC(=O)c1c2c(nc3ccccc13)/C(=C\c1cccs1)CC2	MC4R antag cAMP 29 (no result: NTR1 agonist, Lipid droplet, PREPL inhibitor) | U2OS cAMP counter inactive | MC4R cAMP antag inactive
CC(=O)Nc1ccc(S(=O)(=O)N[C@@H](C)C(=O)OCC(=O)c2ccc(Br)s2)cc1	MC4R antag cAMP 34 (no result: NTR1 agonist, Lipid droplet, PREPL inhibitor) | U2OS cAMP counter 33 | MC4R cAMP antag 55
COc1ccc2[nH]c3c(=S)nc[nH]c3c2c1	MC4R antag cAMP 38 | U2OS cAMP counter inactive | MC4R cAMP antag inactive
O=C(CNC(=O)c1ccc(Oc2ccccc2)cc1)OC1CCCCC1=O (configuration not stated)	MC4R antag cAMP 33.6 | U2OS cAMP counter inactive | MC4R cAMP antag inactive
Cc1ccccc1CS(=O)(=O)c1nnc([C@H](CC(C)C)NC(=O)OC(C)(C)C)o1	MC4R antag cAMP 33 (no result: Lipid droplet) | U2OS cAMP counter inactive | MC4R cAMP antag inactive
CCOc1cccc(C2/C(=C(/O)c3ccc4c(c3)CC(C)O4)C(=O)C(=O)N2CCN2CCOCC2)c1 (configuration not stated)	MC4R antag cAMP 38 | U2OS cAMP counter inactive | MC4R cAMP antag inactive
CN(C)C(=O)CCC(=O)N1CCCC(C(=O)c2ccc(C(F)(F)F)cc2)C1 (configuration not stated)	none
CCOC(=O)c1cc(C(=O)NC(C)c2ccccc2)c(=O)[nH]c1C (configuration not stated)	none
CN(Cc1c(F)cccc1Cl)C(=O)CCc1c[nH]c2ccccc12	MC4R antag cAMP 29 | U2OS cAMP counter inactive | MC4R cAMP antag inactive
COC(=O)c1ccc(OCC(=O)Nc2ccsc2C(=O)OC)cc1	none
Cc1ccc(C2C(C(=O)c3cc4ccccc4o3)=C(O)C(=O)N2c2cc(C)on2)cc1 (configuration not stated)	MC4R antag cAMP 32 | U2OS cAMP counter inactive | MC4R cAMP antag inactive
O=C(NCc1ccco1)C(c1ccccc1)N(C(=O)Cc1cccs1)c1cccnc1 (configuration not stated)	MC4R antag cAMP 29 | U2OS cAMP counter inactive | MC4R cAMP antag inactive
CCC1CN(C(=O)NCc2ccc(F)cc2)c2cc(C)ccc2O1 (configuration not stated)	none (no result: PREPL inhibitor)
CC(C)[C@H](NC(=O)OC(C)(C)C)c1nnc(S(=O)(=O)Cc2c(F)cccc2Cl)o1	MC4R antag cAMP 64 | U2OS cAMP counter 27 | MC4R cAMP antag 34
CCOC(=O)c1cnc2ccccc2c1Nc1cccc(C(=O)O)c1	MC4R antag cAMP 38.8 | U2OS cAMP counter 13.4 | MC4R cAMP antag inactive
O=C(OC1CCOC1=O)c1cc(-c2cccs2)nc2ccccc12 (configuration not stated)	MC4R antag cAMP 35 | U2OS cAMP counter 26 | MC4R cAMP antag 38
Cc1cc2nc(CS)[nH]c2cc1C	none
CCC(C)(C)NC(=O)CN(Cc1ccc2c(c1)OCO2)C(=O)CCC(=O)Nc1cc(C)ccn1	MC4R antag cAMP 30 | U2OS cAMP counter inactive | MC4R cAMP antag inactive
NS(=O)(=O)c1ccc(NS(=O)(=O)c2ccc3c(c2)OCCO3)cc1	MC4R antag cAMP 30 | U2OS cAMP counter inactive | MC4R cAMP antag inactive
COC(=O)c1ccccc1NS(=O)(=O)c1ccc(F)cc1	none
Cc1ccccc1OCc1nnc(SC(C)C(=O)O)n1-c1ccccc1 (configuration not stated)	MC4R antag cAMP 42 (no result: NTR1 agonist, Lipid droplet, PREPL inhibitor) | U2OS cAMP counter inactive | MC4R cAMP antag inactive
COc1ccc(-c2csc(NC(=O)c3cccc(N4C(=O)CCC4=O)c3)n2)cc1C	MC4R antag cAMP 58 | U2OS cAMP counter 18 | MC4R cAMP antag 33
CC(=O)Nc1cccc(-c2cc(NC(C)=O)c3ncc(-c4ccc(C(C)=O)cc4)n3c2)c1	MC4R barr agon 9.0, MC4R antag cAMP 33 (no result: NTR1 agonist, Lipid droplet, PREPL inhibitor) | U2OS cAMP counter inactive | MC4R cAMP antag inactive
N#Cc1cccc(C(c2nnnn2CCc2ccccc2)N2CCN(C3CCCCC3)CC2)c1 (configuration not stated)	MC4R antag cAMP 28.5 (no result: Lipid droplet) | U2OS cAMP counter inactive | MC4R cAMP antag inactive
Cc1ccc(S(=O)(=O)N2CCCCC2)cc1NC(=O)COC(=O)c1cccn1C	none (no result: Lipid droplet)
Cc1ccc2c(CN3CCCCC3)cc(=O)oc2c1	none
O=C(Nc1nc(=O)n(C(=O)C2CC2)s1)c1ccccc1	MC4R antag cAMP 30.5 | U2OS cAMP counter inactive | MC4R cAMP antag inactive
Cc1ccnc(NC(=O)C2CC(=O)N(Cc3ccccc3)C2)c1 (configuration not stated)	none (no result: Lipid droplet)

Screening data as filed in PubChem.
